Laboratory results reported in article PMC6583781 (Journal of medicinal chemistry, 2019).

Tests used:
[1] = biological target: APE1 (Homo sapiens, UniProt P27695); test: APE1 endonuclease; assay type: biochemical
Method in brief: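 Purified full-length APE1 (0.25-1.25 nM) added to 50 nM duplex substrate (6-FAM strand with tetrahydrofuran AP-site mimic annealed to a quencher strand) in 50 mM Tris, 1 mM MgCl2, 50 mM NaCl, pH 7.5. Compounds in triplicate, 10-point 1:2 dilutions from 100 μM. Fluorescence read kinetically at five 1-min intervals immediately; reaction rate compared with DMSO vehicle.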

[2] = tested on: Pa02c cells; test: Cell cytotoxicity assay; assay type: cell-based; details: Homo sapiens, 48 h, read-out: PaO2c EC50
Method in brief: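 Low-passage patient-derived pancreatic Pa02c cells, kept in DMEM with 10% FBS. Plated at 2000 cells/well in poly-D-lysine-treated plates and grown overnight at 37 °C, 5% CO2. Test compound in 5% FBS DMEM, 5-point 1:2 serial dilution from 100 µM, with DMSO vehicle and drug-background wells, for 48 h. Medium then refreshed and Alamar Blue added (10% final) for 4 h. Fluorescence read, background-subtracted, normalized to media alone.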

Chain of APE1 (P27695 whole entry): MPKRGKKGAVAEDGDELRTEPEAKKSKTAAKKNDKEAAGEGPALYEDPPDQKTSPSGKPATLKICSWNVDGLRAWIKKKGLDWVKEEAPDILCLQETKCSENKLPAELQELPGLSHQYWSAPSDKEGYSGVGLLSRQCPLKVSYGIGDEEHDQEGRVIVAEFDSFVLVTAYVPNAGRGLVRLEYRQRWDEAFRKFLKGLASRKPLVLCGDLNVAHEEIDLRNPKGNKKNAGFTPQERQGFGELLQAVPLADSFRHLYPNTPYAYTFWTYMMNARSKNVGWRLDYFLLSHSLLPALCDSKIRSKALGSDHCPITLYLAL

Row | IC50 [1] | Structure (SMILES) | EC50 [2]
1 | 16.9 µM | Cc1ccc(S(=O)(=O)n2cccc2[C@@H]2NC(=O)[C@H](Cc3c[nH]c4ccccc34)NC(=O)CCNC(=O)C/C=C/[C@@H]2C)cc1 [Compound 19, (3S,13S,14R,E)-3-((1H-Indol-3-yl)methyl)-13-methyl-14-(1-tosyl-1H-pyrrol-2-yl)-1,4,8-triazacyclotetradec-11-ene-2,5,9-trione] | –
2 | – | Cc1ccc(S(=O)(=O)n2cccc2[C@@H]2NC(=O)[C@H](Cc3c[nH]c4ccccc34)NC(=O)C[C@H](CCc3ccccc3)NC(=O)C/C=C/[C@@H]2C)cc1 [Compound 20, (3S,7S,13S,14R,E)-3-((1H-Indol-3-yl)methyl)-13-methyl-7-phenethyl-14-(1-tosyl-1H-pyrrol-2-yl)-1,4,8-triazacyclotetradec-11-ene-2,5,9-trione] | > 100 µM
3 | – | Cc1ccc(S(=O)(=O)n2cccc2[C@@H]2NC(=O)[C@H](Cc3c[nH]c4ccccc34)NC(=O)C[C@@H](CCc3ccccc3)NC(=O)C/C=C/[C@@H]2C)cc1 [Compound 21, (3S,7R,13S,14R,E)-3-((1H-Indol-3-yl)methyl)-13-methyl-7-phenethyl-14-(1-tosyl-1H-pyrrol-2-yl)-1,4,8-triazacyclotetradec-11-ene-2,5,9-trione] | > 100 µM
